Results as given in ChEMBL document CHEMBL1649468, “AAC(6')-Iaf, a novel aminoglycoside 6'-N-acetyltransferase from multidrug-resistant Pseudomonas aeruginosa clinical isolates” (2009).
Values after ≈ are worked out from the molar mass of the structure shown.

Experiments:
[1] = test system: Pseudomonas aeruginosa; test: Antimicrobial activity against Pseudomonas aeruginosa isolate IMCJ798 by microdilution method; format: functional
Method in brief: (§1)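 Broth microdilution MIC following CLSI-recommended protocols, tested on multidrug-resistant clinical P. aeruginosa isolates against a panel of individual aminoglycosides. MIC reported in μg/ml.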

[2] = test system: Pseudomonas aeruginosa; test: Antimicrobial activity against Pseudomonas aeruginosa isolate IMCJ799 by microdilution method; format: functional; method in brief: as §1
[3] = test system: Pseudomonas aeruginosa; test: Antimicrobial activity against multidrug resistant Pseudomonas aeruginosa isolate IMCJ2S1 by microdilution method; format: functional
[4] = test system: Pseudomonas aeruginosa; test: Antimicrobial activity against rifampin-resistant Pseudomonas aeruginosa ATCC 27853 by microdilution method; format: functional
[5] = test system: Escherichia coli; test: Antimicrobial activity against Escherichia coli JM109 transformant harboring pSTV28 plasmid by microdilution method
[6] = test system: Escherichia coli; test: Antimicrobial activity against Escherichia coli JM109 transformant harboring pSTV28 plasmid expressing aac(6')-Iaf wild type gene by microdilution method; format: functional
Method in brief: (§2)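 Broth microdilution MICs followed CLSI protocols. The test strains were E. coli JM109 carrying the vector pSTV28 alone or pSTV28 bearing aac(6′)-Iaf (wild type or TTG→ATG start codon). Each strain was tested in Mueller-Hinton broth containing chloramphenicol (30 μg/ml) plus serial dilutions of individual aminoglycosides. MICs are reported in μg/ml.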

[7] = test system: Escherichia coli; test: Antimicrobial activity against Escherichia coli JM109 transformant harboring pSTV28 plasmid expressing aac(6')-Iaf (TTG-ATG) mutant gene by microdilution method; format: functional; method in brief: as §2
[8] = test system: Pseudomonas aeruginosa; test: Antimicrobial activity against multidrug resistant Pseudomonas aeruginosa by microdilution method; format: functional
[9] = test system: Pseudomonas aeruginosa; test: Antimicrobial activity against Pseudomonas aeruginosa isolate IMCJ798 by microdilution method in presence of beta-lactamase inhibitor Tazobactam; format: functional
[10] = test system: Pseudomonas aeruginosa; test: Antimicrobial activity against Pseudomonas aeruginosa isolate IMCJ799 by microdilution method in presence of beta-lactamase inhibitor Tazobactam; format: functional
[11] = test system: Pseudomonas aeruginosa; test: Antimicrobial activity against multidrug resistant Pseudomonas aeruginosa isolate IMCJ2S1 by microdilution method in presence of beta-lactamase inhibitor Tazobactam; format: functional
[12] = test system: Pseudomonas aeruginosa; test: Antimicrobial activity against rifampin-resistant Pseudomonas aeruginosa ATCC 27853 by microdilution method in presence of beta-lactamase inhibitor Tazobactam; format: functional

Compound	MIC [1]	MIC [2]	MIC [3]	MIC [4]	MIC [5]	MIC [6]	MIC [7]	MIC [8]	MIC [9]	MIC [10]	MIC [11]	MIC [12]
NCC[C@H](O)C(=O)N[C@@H]1C[C@H](N)[C@@H](O[C@H]2O[C@H](CN)[C@@H](O)[C@H](O)[C@H]2O)[C@H](O)[C@H]1O[C@H]1O[C@H](CO)[C@@H](O)[C@H](N)[C@H]1O [AMIKACIN]	128 µg/mL (≈ 219 µM)	128 µg/mL (≈ 219 µM)	128 µg/mL (≈ 219 µM)	2 µg/mL (≈ 3.42 µM)	1 µg/mL (≈ 1.71 µM)	16 µg/mL (≈ 27.3 µM)	32 µg/mL (≈ 54.6 µM)	≥ 32 µg/mL	–	–	–	–
NCC[C@H](O)C(=O)N[C@@H]1C[C@H](N)[C@@H](O[C@H]2O[C@H](CN)CC[C@H]2N)[C@H](O)[C@H]1O[C@H]1O[C@H](CO)[C@@H](O)[C@H](N)[C@H]1O [ARBEKACIN]	8 µg/mL (≈ 14.5 µM)	16 µg/mL (≈ 29 µM)	2 µg/mL (≈ 3.62 µM)	< 0.5 µg/mL	2 µg/mL (≈ 3.62 µM)	4 µg/mL (≈ 7.24 µM)	4 µg/mL (≈ 7.24 µM)	–	–	–	–	–
C[C@H]1[C@H](NC(=O)/C(=N\OC(C)(C)C(=O)O)c2csc(N)n2)C(=O)N1S(=O)(=O)O [AZTREONAM]	64 µg/mL (≈ 147 µM)	64 µg/mL (≈ 147 µM)	128 µg/mL (≈ 294 µM)	2 µg/mL (≈ 4.59 µM)	–	–	–	–	–	–	–	–
CC(C)(O/N=C(\C(=O)N[C@@H]1C(=O)N2C(C(=O)[O-])=C(C[n+]3ccccc3)CS[C@H]12)c1csc(N)n1)C(=O)O [CEFTAZIDIME]	512 µg/mL (≈ 937 µM)	512 µg/mL (≈ 937 µM)	512 µg/mL (≈ 937 µM)	< 1 µg/mL	–	–	–	–	–	–	–	–
NC[C@@H]1CC[C@@H](N)[C@@H](O[C@H]2[C@H](O)[C@@H](O[C@H]3O[C@H](CO)[C@@H](O)[C@H](N)[C@H]3O)[C@H](N)C[C@@H]2N)O1 [DIBEKACIN]	> 128 µg/mL	> 128 µg/mL	–	–	1 µg/mL (≈ 2.21 µM)	16 µg/mL (≈ 35.4 µM)	32 µg/mL (≈ 70.9 µM)	–	–	–	–	–
NC[C@@H]1O[C@H](O[C@H]2[C@@H](O)[C@H](O[C@@H]3[C@@H](O)[C@H](N)C[C@H](N)[C@H]3O[C@H]3O[C@H](CN)[C@@H](O)[C@H](O)[C@H]3N)O[C@@H]2CO)[C@H](N)[C@@H](O)[C@@H]1O [FRAMYCETIN]	8 µg/mL (≈ 13 µM)	8 µg/mL (≈ 13 µM)	–	–	2 µg/mL (≈ 3.25 µM)	4 µg/mL (≈ 6.51 µM)	4 µg/mL (≈ 6.51 µM)	–	–	–	–	–
C[C@@H](O)[C@H]1C(=O)N2C(C(=O)O)=C(SCCNC=N)C[C@H]12 [IMIPENEM ANHYDROUS]	128 µg/mL (≈ 428 µM)	128 µg/mL (≈ 428 µM)	128 µg/mL (≈ 428 µM)	4 µg/mL (≈ 13.4 µM)	–	–	–	–	–	–	–	–
CN[C@@H]1[C@@H](O)C(O[C@@H]2[C@@H](O)[C@H](OC3O[C@H](CN)[C@@H](O)[C@H](O)[C@H]3O)[C@@H](N)C[C@H]2NC(=O)[C@@H](O)CN)OC[C@]1(C)O (some centres undefined) [ISOPAMICIN]	> 128 µg/mL	> 128 µg/mL	–	–	1 µg/mL (≈ 1.76 µM)	4 µg/mL (≈ 7.02 µM)	16 µg/mL (≈ 28.1 µM)	–	–	–	–	–
NC[C@H]1O[C@H](O[C@H]2[C@H](O)[C@@H](O[C@H]3O[C@H](CO)[C@@H](O)[C@H](N)[C@H]3O)[C@H](N)C[C@@H]2N)[C@H](O)[C@@H](O)[C@@H]1O [KANAMYCIN]	> 128 µg/mL	> 128 µg/mL	–	–	2 µg/mL (≈ 4.13 µM)	64 µg/mL (≈ 132 µM)	128 µg/mL (≈ 264 µM)	–	–	–	–	–
C[C@@H](O)[C@H]1C(=O)N2C(C(=O)O)=C(S[C@@H]3CN[C@H](C(=O)N(C)C)C3)[C@H](C)[C@H]12 [MEROPENEM]	> 512 µg/mL	> 512 µg/mL	512 µg/mL (≈ 1340 µM)	1 µg/mL (≈ 2.61 µM)	–	–	–	≥ 16 µg/mL	–	–	–	–
CCN[C@@H]1C[C@H](N)[C@@H](O[C@H]2OC(CN)=CC[C@H]2N)[C@H](O)[C@H]1O[C@H]1OC[C@](C)(O)[C@H](NC)[C@H]1O [NETILMICIN]	> 128 µg/mL	> 128 µg/mL	–	–	0.5 µg/mL (≈ 1.05 µM)	8 µg/mL (≈ 16.8 µM)	8 µg/mL (≈ 16.8 µM)	–	–	–	–	–
CC1COc2c(N3CCN(C)CC3)c(F)cc3c(=O)c(C(=O)O)cn1c23 (centres undefined) [OFLOXACIN]	> 128 µg/mL	> 128 µg/mL	–	< 0.5 µg/mL	–	–	–	≥ 4 µg/mL	–	–	–	–
CCN1CCN(C(=O)N[C@@H](C(=O)N[C@@H]2C(=O)N3[C@@H]2SC(C)(C)[C@@H]3C(=O)O)c2ccccc2)C(=O)C1=O [PIPERACILLIN]	256 µg/mL (≈ 495 µM)	256 µg/mL (≈ 495 µM)	256 µg/mL (≈ 495 µM)	< 4 µg/mL	–	–	–	–	–	–	–	–
CN[C@@H]1[C@@H](O)[C@@H](O[C@@H]2[C@@H](O)[C@H](O[C@H]3OC(CN)=CC[C@H]3N)[C@@H](N)C[C@H]2N)OC[C@]1(C)O [SISOMICIN]	32 µg/mL (≈ 71.5 µM)	32 µg/mL (≈ 71.5 µM)	–	–	0.5 µg/mL (≈ 1.12 µM)	1 µg/mL (≈ 2.23 µM)	2 µg/mL (≈ 4.47 µM)	–	–	–	–	–
C[C@]1(Cn2ccnn2)[C@H](C(=O)O)N2C(=O)C[C@H]2S1(=O)=O [TAZOBACTAM]	–	–	–	–	–	–	–	–	256 µg/mL	256 µg/mL	256 µg/mL	4 µg/mL
NC[C@H]1O[C@H](O[C@H]2[C@H](O)[C@@H](O[C@H]3O[C@H](CO)[C@@H](O)[C@H](N)[C@H]3O)[C@H](N)C[C@@H]2N)[C@H](N)C[C@@H]1O [TOBRAMYCIN]	32 µg/mL (≈ 68.4 µM)	32 µg/mL (≈ 68.4 µM)	–	–	0.125 µg/mL (≈ 0.267 µM)	4 µg/mL (≈ 8.56 µM)	4 µg/mL (≈ 8.56 µM)	–	–	–	–	–
GENTAMICIN	4 µg/mL	2 µg/mL	16 µg/mL	< 1 µg/mL	–	1 µg/mL	1 µg/mL	–	–	–	–	–
POLYMYXIN B	4 µg/mL	4 µg/mL	2 µg/mL	2 µg/mL	–	–	–	–	–	–	–	–
